Assay results from ChEMBL document CHEMBL1132971, “New azolidinediones as inhibitors of protein tyrosine phosphatase 1B with antihyperglycemic properties” (J Med Chem, 2000).

Experiments:
Mus musculus [1] = assay: Evaluated for their ability to decrease plasma insulin levels in mouse at a dose 100 mg/kg/day.; assay type: functional
Summary of the method: (§1)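 Mice dosed orally once daily for 4 days; plasma glucose and insulin measured and expressed as percent change versus a vehicle-treated group (mean ± SE, 4-6 mice/group). NS is generally less than -15% change. Significance is versus vehicle-treated mice.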

[2] = molecular target: T1, Tyrosine-protein phosphatase non-receptor type 1 (Rattus norvegicus) (UniProt P20417); assay: Inhibition of PTPase activity using recombinant Protein-tyrosine phosphatase 1B as the enzyme and IR-triphosphopeptide as substrate at 50 uM
T1 sequence (whole entry): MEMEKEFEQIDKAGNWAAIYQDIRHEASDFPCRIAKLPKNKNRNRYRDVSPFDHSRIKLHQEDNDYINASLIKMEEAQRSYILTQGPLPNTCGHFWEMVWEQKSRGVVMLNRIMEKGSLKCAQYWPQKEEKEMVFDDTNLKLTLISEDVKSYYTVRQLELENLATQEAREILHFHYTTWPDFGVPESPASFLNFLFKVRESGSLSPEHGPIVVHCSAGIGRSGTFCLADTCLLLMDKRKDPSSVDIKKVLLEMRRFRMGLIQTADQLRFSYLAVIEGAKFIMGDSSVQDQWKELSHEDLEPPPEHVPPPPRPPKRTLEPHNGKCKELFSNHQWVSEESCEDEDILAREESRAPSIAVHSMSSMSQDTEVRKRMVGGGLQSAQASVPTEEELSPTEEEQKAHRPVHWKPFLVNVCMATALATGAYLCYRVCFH
Summary of the method: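 Recombinant rat PTP1B (human 321-aa form assayed the same way), activity about 1000-2000 nmol/min/mg, preincubated with compound for 10 min at 37 °C in HEPES pH 7.4. The reaction is started with 50 µM triphosphorylated insulin receptor 1142-1153 dodecapeptide and run 30 min at 37 °C. Released phosphate read by malachite green-molybdate at 650 nm, in quadruplicate. Result is percent inhibition versus control.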

Mus musculus [3] = assay: Evaluated in vivo for their ability to decrease plasma glucose levels in diabetic C57BL/KsJ ob/ob mouse at a dose 20 mg/kg/day; **p indicates <0.01; assay type: functional; summary of the method: as §1
Mus musculus [4] = assay: Evaluated in vivo for their ability to decrease plasma glucose levels in diabetic C57BL/KsJ ob/ob mouse at a dose 100 mg/kg/day; **p indicates <0.01; assay type: functional; summary of the method: as §1
Mus musculus [5] = assay: Evaluated in vivo for their ability to decrease plasma glucose levels in diabetic C57BL/KsJ db/db mouse at a dose 100 mg/kg/day; *p indicates <0.05; assay type: functional; summary of the method: as §1
[6] = molecular target: T1, Tyrosine-protein phosphatase non-receptor type 1 (Rattus norvegicus); assay: Inhibition of Protein-tyrosine phosphatase 1B activity in rat hepatic membrane at a concentration of 50 uM using pNPP as the substrate; assay type: cell membranes; conditions: Liver
Summary of the method: (§2)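 Liver membranes from male Sprague-Dawley rats (100-150 g), about 30 µg protein per well. Preincubated 10 min at 37 °C with compound in 1.25% DMSO in 50 mM HEPES pH 7.4. Then 6.33 mM pNPP for 30 min at 37 °C, stopped with NaOH. p-Nitrophenol read at 410 nm. Run in triplicate. Reported as percent of untreated control.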

Mus musculus [7] = assay: Evaluated for their ability to decrease plasma insulin level at a dose of 20 mg/kg/day; **p indicates <0.01; assay type: functional; summary of the method: as §1
[8] = molecular target: T1, Tyrosine-protein phosphatase non-receptor type 1 (Rattus norvegicus); assay: Inhibition of PTPase activity using recombinant r-PTP1B as the enzyme and IR-triphosphopeptide as substrate at 50 uM
Summary of the method: (§3)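 Rat recombinant PTP1B in 33 mM TRIS-HCl, 2 mM EDTA, 50 mM β-mercaptoethanol, pH 7.4 (about 1000-2000 nmol/min/mg). Preincubated 10 min at 37 °C with or without compound in HEPES buffer pH 7.4. Released phosphate read by malachite green-ammonium molybdate at 650 nm against a phosphate standard. Quadruplicates. IC50 by four-parameter logistic fit.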

[9] = molecular target: T2, Tyrosine-protein phosphatase non-receptor type 1 (Homo sapiens) (UniProt P18031); assay: % inhibition of PTPase activity, recombinant Protein Tyrosine Phosphatase 1b as the enzyme at a concentration 50 uM.; summary of the method: as §3
T2 sequence (whole entry): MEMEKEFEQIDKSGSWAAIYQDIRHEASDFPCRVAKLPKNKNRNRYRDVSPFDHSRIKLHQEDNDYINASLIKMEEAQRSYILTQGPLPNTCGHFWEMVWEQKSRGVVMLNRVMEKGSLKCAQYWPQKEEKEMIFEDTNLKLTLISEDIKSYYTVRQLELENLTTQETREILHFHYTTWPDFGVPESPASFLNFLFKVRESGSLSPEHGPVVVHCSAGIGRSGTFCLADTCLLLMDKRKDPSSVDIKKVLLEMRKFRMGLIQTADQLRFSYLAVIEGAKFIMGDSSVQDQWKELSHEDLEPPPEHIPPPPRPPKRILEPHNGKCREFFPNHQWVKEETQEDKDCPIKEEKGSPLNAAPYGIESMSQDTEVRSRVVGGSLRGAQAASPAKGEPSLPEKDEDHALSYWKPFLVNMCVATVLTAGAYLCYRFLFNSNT

Mus musculus [10] = assay: Evaluated in vivo for their ability to decrease plasma glucose levels in diabetic C57BL/KsJ ob/ob mouse at a dose 100 mg/kg/day.,**p indicates <0.01; assay type: functional; summary of the method: as §1
Mus musculus [11] = assay: Evaluated for their ability to decrease plasma insulin levels in mouse at a dose 100 mg/kg/day.,**p indicates <0.01; assay type: functional; summary of the method: as §1
Mus musculus [12] = assay: Evaluated for their ability to decrease plasma insulin levels in mouse at a dose 100 mg/kg/day,**p indicates <0.01; assay type: functional; summary of the method: as §1
[13] = molecular target: T1, Tyrosine-protein phosphatase non-receptor type 1 (Rattus norvegicus); assay: Inhibition of PTPase (PTP1B) activity in rat hepatic membrane at 50 uM concentration, using pNPP as the substrate; assay type: cell membranes; conditions: Liver; summary of the method: as §2
Mus musculus [14] = assay: Evaluated in vivo for their ability to decrease plasma glucose levels in diabetic C57BL/KsJ ob/ob mouse at a dose 100 mg/kg/day,**p indicates <0.01; assay type: functional; summary of the method: as §1
[15] = molecular target: T3, Tyrosine-protein phosphatase non-receptor type 1 (Rattus norvegicus, UniProt P20417); assay: Inhibition of PTPase activity using recombinant r-PTP1B as the enzyme and IR-triphosphopeptide as substrate; summary of the method: as §3
T3 sequence (P20417 whole entry): T1 sequence (whole entry)

Mus musculus [16] = assay: Evaluated in vivo for their ability to decrease plasma glucose levels in diabetic C57BL/KsJ ob/ob mouse at a dose 100 mg/kg/day *p indicates <0.05; assay type: functional
Summary of the method: (§4)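 Diabetic db/db or ob/ob mice dosed orally once daily for 4 days. Plasma glucose and insulin reported as percent change from a vehicle-treated group. 4-6 mice per group. Significance set at p < 0.05 or p < 0.01 versus vehicle; NS means generally less than -15% change.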

Mus musculus [17] = assay: Evaluated for their ability to decrease plasma insulin levels in mouse at a dose 100 mg/kg/day, *p indicates <0.05; assay type: functional; summary of the method: as §4
Mus musculus [18] = assay: Evaluated for their ability to decrease plasma insulin levels in mouse at a dose 100 mg/kg/day. **p indicates <0.01; assay type: functional; summary of the method: as §1
[19] = molecular target: T3, Tyrosine-protein phosphatase non-receptor type 1; assay: Inhibition of PTPase activity in rat hepatic membrane at a concentration of 50 uM using pNPP as the substrate; assay type: cell membranes, Liver; summary of the method: as §2
Mus musculus [20] = assay: Evaluated in vivo for their ability to decrease plasma glucose levels in diabetic C57BL/KsJ ob/ob mouse at a dose 100 mg/kg/day. **p indicates <0.01; assay type: functional; summary of the method: as §4
Mus musculus [21] = assay: Evaluated in vivo for their ability to decrease plasma glucose levels in diabetic C57BL/KsJ db/db mouse at a dose 100 mg/kg/day *p indicates <0.05; assay type: functional; summary of the method: as §4
Mus musculus [22] = assay: Evaluated in vivo for their ability to decrease plasma glucose levels in diabetic C57BL/KsJ ob/ob mouse at a dose 100 mg/kg/day, **p indicates <0.01; assay type: functional; summary of the method: as §1
Mus musculus [23] = assay: Evaluated for their ability to decrease plasma insulin levels in mouse at a dose 100 mg/kg/day, **p indicates <0.01; assay type: functional; summary of the method: as §1
Mus musculus [24] = assay: Evaluated in vivo for their ability to decrease plasma glucose levels in diabetic C57BL/KsJ db/db mouse at a dose 100 mg/kg/day, *p indicates <0.05; assay type: functional; summary of the method: as §1
Mus musculus [25] = assay: Evaluated in vivo for their ability to decrease plasma glucose levels in diabetic C57BL/KsJ ob/ob mouse at a dose 10 mg/kg/day, *p indicates <0.05; assay type: functional; summary of the method: as §1
[26] = molecular target: T3, Tyrosine-protein phosphatase non-receptor type 1; assay: Concentration required to inhibit PTPase activity, recombinant r-PTP1B as the enzyme at a concentration 2.5 uM.; summary of the method: as §3

With `CC/C(=C\Cn1oc(=O)[nH]c1=O)c1cccc(OCc2nc(-c3ccc(C(F)(F)F)cc3)oc2C)c1` the Decrease (Mus musculus [1]) was 80%, the inhibition [2] was 90% and the Decrease (Mus musculus [3]) was 32%. It also gave a Decrease (Mus musculus [4]) of 71%, a Decrease (Mus musculus [5]) of 63% and an inhibition [6] of 57%. It also gave a Decrease (Mus musculus [7]) of 32%.
In the case of `CCCC/C(=C\Cn1oc(=O)[nH]c1=O)c1cccc(OCc2nc(-c3ccc(C(F)(F)F)cc3)oc2C)c1`, the inhibition [8] is reported as 1.9%, the inhibition [9] is reported as 1.4% and the Decrease (Mus musculus [10]) is reported as 61%. It also gave a Decrease (Mus musculus [11]) of 88%.
`Cc1oc(-c2ccc(C(F)(F)F)cc2)nc1COc1cccc(/C(=C/Cn2oc(=O)[nH]c2=O)c2ccccc2)c1` showed an inhibition [8] of 1.1%, a Decrease (Mus musculus [12]) of 74% and an inhibition [13] of 24%. It also gave a Decrease (Mus musculus [14]) of 55%.
`C/C(=C\Cn1sc(=O)[nH]c1=O)c1cccc(OCc2nc(-c3ccc(C(F)(F)F)cc3)oc2C)c1` was tested, and the IC50 [15] was 3.8 µM, the Decrease (Mus musculus [16]) was 29% and the inhibition [13] was “Not significant”. For the same compound, the Decrease (Mus musculus [17]) was 26%.
`C/C(=C\c1cccc(OCc2nc(-c3ccc(C(F)(F)F)cc3)oc2C)c1)Cn1oc(=O)[nH]c1=O` gave a Decrease (Mus musculus [18]) of 28%, an inhibition [8] of 7% and an Inhibition % [19] of 71%. For the same compound, the Decrease (Mus musculus [20]) was 37% and the Decrease (Mus musculus [21]) was 36%.
`C/C(=C\Cn1oc(=O)[nH]c1=O)c1cccc(OCc2nc(-c3ccc(C(F)(F)F)cc3)oc2C)c1` was tested, and the inhibition [8] was 1.9%, the inhibition [13] was 49% and the Decrease (Mus musculus [22]) was 58%. For the same compound, the Decrease (Mus musculus [23]) was 86%, the Decrease (Mus musculus [24]) was 62% and the Decrease (Mus musculus [25]) was 20%.
With `C/C(=C\Cn1oc(=O)[nH]c1=O)c1cccc(OCC#Cc2cc(C(F)(F)F)cc(C(F)(F)F)c2)c1` the IC50 [26] was 25 µM and the inhibition [13] was 62%.
